The source made the active and inactive calls. The calls are words filed in the database; no cut-off is given here.
What was measured:
K562 = assay: Antiproliferative activity against human K562 cells; assay type: functional
[1] = Antiproliferative activity against mouse L929 cells; assay type: cell-based
HeLa = assay: Cytotoxicity against human HeLa cells; assay type: functional; settings: for CC50: Homo sapiens, HeLa
In short: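 HeLa Ohio cells grown 2 days to confluent monolayers, then growth medium replaced with nine 2-fold compound dilutions in test medium. Incubated 72 h at 37 °C, 5% CO2. Cells fixed, washed and stained, with OD read at 660 nm. Viability taken as % of six untreated controls. CC50 calculated from the mean dose–response curve of two assays.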

[2] = tested on: Remotididymella destructiva; assay: Induction of morphogenesis in Phoma destructiva at 1.7 mM; assay type: functional, organism-based
In short: (§1)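 Phoma destructiva vegetative mycelium grown on malt agar plates (malt extract, glucose, yeast extract, (NH4)2SO4, pH 6.0), set up like an agar-well diffusion assay. 50 µL of purified metabolite placed in 9 mm agar wells. Plates incubated for three days, then scored visually for changes in pigment and aerial mycelium formation.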

[3] = tested on: Remotididymella destructiva; assay: Induction of pigment formation in Phoma destructiva at 1.7 mM; assay type: functional, organism-based; in short: as §1

CC(=O)OC[C@H]1O[C@@H](OCCCCCCCCCCCCCCC(C)C(=O)C2=C(O)N(C)C(C)C2=O)[C@@H](O)[C@@H](O)[C@@H]1O (stereo partly drawn) [EPICOCCAMIDE C]
GI50 (K562): 33.7 µM
GI50 [1]: 57.2 µM
CC10 (HeLa): 13.6 µM
CC50 (HeLa): 29 µM

CC(=O)O[C@@H]1[C@H](O)[C@H](OCCCCCCCCCCCCCCC(C)C(=O)C2=C(O)N(C)C(C)C2=O)O[C@H](CO)[C@H]1O (stereo partly drawn)
GI50 (K562): 52.7 µM
GI50 [1]: 71.1 µM
CC10 (HeLa): 26.2 µM
CC50 (HeLa): 44.2 µM

CC(CCCCCCCCCCCCCCO[C@@H]1O[C@H](CO)[C@@H](O)[C@H](O)[C@@H]1O)C(=O)C1=C(O)N(C)C(C)C1=O (stereo partly drawn)
GI50 (K562): > 90 µM
GI50 [1]: > 90 µM
CC10 (HeLa): 51.3 µM
CC50 (HeLa): > 90 µM

CC(CCCCCCCCCCCCCCCCO[C@@H]1O[C@H](CO)[C@@H](O)[C@H](O)[C@@H]1O)C(=O)C1=C(O)N(C)C(C)C1=O (stereo partly drawn) [EPICOCCAMIDE D]
GI50 (K562): 33.3 µM
GI50 [1]: 50.5 µM
Activity [2]: Active
CC10 (HeLa): 11.6 µM
CC50 (HeLa): 17 µM
Activity [3]: Active

From ChEMBL document CHEMBL1141335, “Epicoccamides B-D, glycosylated tetramic acid derivatives from an Epicoccum sp. associated with the tree fungus Pholiota squarrosa” (J Nat Prod, 2007)
